Measured values reported in article PMC8837702 (Archives of toxicology, 2021).
Like-named read-outs stand apart in the source and are kept apart here. Blank lines part the entries; values can stand above or below the compound they belong to.

Key:
[1] = test system: NAT1; details: cited from earlier work; for IC50: read-out: IC50 NAT1
[2] = molecular target: T1, recombinant human NAT2 (Homo sapiens, UniProt P11245); test: Recombinant human NAT2; type: biochemical; details: for inhibition of human NAT2: at concentrations up to 2 mM
T1 sequence (P11245 1-290): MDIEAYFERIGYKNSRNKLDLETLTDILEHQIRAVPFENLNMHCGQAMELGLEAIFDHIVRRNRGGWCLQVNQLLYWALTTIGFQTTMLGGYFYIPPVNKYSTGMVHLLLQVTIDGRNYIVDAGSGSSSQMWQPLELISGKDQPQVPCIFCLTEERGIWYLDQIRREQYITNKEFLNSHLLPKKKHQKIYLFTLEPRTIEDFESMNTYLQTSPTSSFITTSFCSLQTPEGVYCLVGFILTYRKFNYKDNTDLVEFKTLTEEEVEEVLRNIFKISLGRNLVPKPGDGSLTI
Method in brief: (§1)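 Lysates of S. pombe stably expressing recombinant human NAT1 (10 μM PABA) or NAT2 (10 μM SMZ) were run with 100 μM acetyl-CoA over a test-compound concentration series. Substrate and N-acetylated product were separated and measured by HPLC. IC50 came from nonlinear regression, reported as mean ± SEM (n=3).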

[3] = molecular target: T2, NAT1 (Homo sapiens, UniProt P18440); test: Recombinant human NAT1; type: biochemical; details: for fold less potent than compound 10 towards recombinant human NAT1: in vitro IC50 comparison; for IC50 NAT2/IC50 NAT1: ratio; for IC50 NAT2/IC50 NAT1 / fold lower IC50 for NAT1 versus NAT2: PABA (NAT1) vs SMZ (NAT2)
T2 sequence (P18440 1-290): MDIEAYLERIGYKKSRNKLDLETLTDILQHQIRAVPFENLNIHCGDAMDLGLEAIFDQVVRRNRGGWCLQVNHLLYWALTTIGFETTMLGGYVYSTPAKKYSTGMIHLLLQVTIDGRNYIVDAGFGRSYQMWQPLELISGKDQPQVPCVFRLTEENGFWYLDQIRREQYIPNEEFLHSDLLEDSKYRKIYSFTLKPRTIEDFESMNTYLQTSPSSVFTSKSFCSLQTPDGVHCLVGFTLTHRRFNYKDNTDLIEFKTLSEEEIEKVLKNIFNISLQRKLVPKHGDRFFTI
Method in brief: as §1

[4] = molecular target: T2, NAT1; test: PABA N-acetylation in situ in cryopreserved human hepatocytes; type: cell-based
Method in brief: (§2)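 Cultured cryopreserved human hepatocytes from five donors, all of intermediate NAT2 acetylator genotype, were incubated for 24 hr with 50 μM PABA or SMZ plus varying test-compound concentrations. Parent substrates and N-acetylated metabolites were separated and quantified by HPLC. Each point is the mean ± SEM over the 5 samples.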

[5] = test system: endogenous NAT1 in MDA-MB-231 cells; test: N-acetylation capacity in MDA-MB-231 cells; type: cell-based, human; details: 10 μM ABP or PABA, 4 hr
Method in brief: (§3)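 Cells grown in DMEM with 10% FBS, penicillin and streptomycin at 37°C, 5% CO2, were taken to confluence. They were then exposed for 4 hr at 37°C to medium with 10 μM ABP or PABA and test compound. Collected medium was acidified with 1/10 volume 1 M acetic acid and spun at 13,000 g for 10 min. The supernatant was analysed by HPLC for N-acetyl products; n=3, mean ± SEM.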

[6] = test system: MDA-MB-231 cells; test: CytoSelect cell invasion assay, MDA-MB-231; type: cell-based, human; details: 24 hr, 0, 31.25, 62.5, 125 μM
Method in brief: (§4)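 CytoSelect 24-well colorimetric invasion assay: 300,000 cells were seeded and allowed to invade toward medium containing 10% FBS for 24 hr with test compound present. Invasion was expressed as a percentage of the DMSO vehicle control. Mean ± SEM (n=3).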

[7] = molecular target: T3, human NAT1 expressed in CHO cells (Homo sapiens, UniProt P18440); test: N-acetylation in situ in UV5 CHO cells expressing human NAT1 and CYP1A1; type: cell-based
T3 sequence (P18440 1-290): T2 sequence (P18440 1-290)
Method in brief: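 UV5 CHO cells (nucleotide excision repair-deficient, XPD mutant) stably transfected with human CYP1A1 and NAT1*4 were plated 24 hr beforehand. Medium was then replaced with α-MEM containing 10 μM PABA or ABP plus test compound. After 2 hr, medium was sampled and N-acetylation quantified by HPLC. Mean ± SD of 3 experiments; IC50 by nonlinear regression.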

[8] = test system: MCF-7 cells; test: CytoSelect cell invasion assay, MCF-7; type: cell-based, human; details: 24 hr, 0, 31.25, 62.5, 125 μM
Method in brief: as §4

[9] = test system: NAT2; test: SMZ N-acetylation in situ in cryopreserved human hepatocytes; type: cell-based; details: 50 μM SMZ, 24 hr, concentrations up to 200 μM
Method in brief: as §2

[10] = molecular target: T2, NAT1; type: biochemical; details: ABP as substrate
Method in brief: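 Recombinant human NAT1 or NAT2 expressed in Schizosaccharomyces pombe, assayed in yeast lysate with 10 μM ABP, 100 μM acetyl-CoA and test compound at 0–200 μM. Substrate and N-acetylated product were separated and quantified by HPLC. The value is the mean ± SD of 3 experiments, with IC50 for each isozyme from nonlinear regression.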

[11] = test system: endogenous NAT1 in MCF-7 cells; test: N-acetylation capacity in MCF-7 cells; type: cell-based, human; details: 10 μM ABP or PABA, 4 hr
Method in brief: as §3

[12] = test system: MCF-10A cells; test: AlamarBlue cell viability and proliferation, MCF-10A; type: cell-based, human
Method in brief: (§5)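 Cells were seeded in 96-well plates and left 24 hr. They were then treated with test compound (0–250 μM) in their own medium for up to 144 hr: MEBM with supplements for MCF-10A, DMEM with 10% FBS for MDA-MB-231. AlamarBlue (1/10 culture volume) was added 1 hr before each time point at 37°C, then fluorescence read (ex 570, em 580 nm). Mean ± SEM (n=4).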

[13] = test system: human NAT1; test: Reversibility of NAT1 inhibition in primary hepatocytes; type: cell-based; details: 100 or 200 μM for 1 hr, removed, then 10 μM PABA for 5 hr
[14] = test system: MDA-MB-231 cells; test: AlamarBlue cell viability and proliferation, MDA-MB-231; type: cell-based, human
Method in brief: as §5

[15] = read-out: IC50 for NAT1, in vitro, recombinant in yeast, 10 μM PABA, 100 μM AcCoA, Mean ± SEM (n=3)

Compound: O=C1NC(=S)S/C1=C/c1cc(I)c(O)c(I)c1 [(5E)-[5-(4-hydroxy-3,5-diiodobenzylidene)-2-thioxo-1,3-thiazolidin-4-one]
fold more selective for NAT1 than NAT2 [1]: 25 fold
IC50 [1]: 0.732 µM

Compound: O=C1NC(=S)S/C1=C\c1ccccc1O [(Z)-5-(2-hydroxybenzylidene)-2-thioxothiazolidin-4-one]
IC50 [1]: 101 µM

Compound: O=C1c2ccccc2C(=O)c2c1ccc(O)c2O [Analog 3 (Alizarin), 1,2-dihydroxyanthraquinone]
IC50 [2]: 98.6 ± 9.4 µM
IC50 [4]: 70 ± 1.4 µM
IC50 [3]: 0.886 ± 0.0895 µM
fold lower IC50 for NAT1 versus NAT2 ([3]; in vitro): over 100 fold
IC50 NAT2/IC50 NAT1 [3]: 113

Compound: 1-(9,10-dihydro-8-hydroxy-9,10-dioxo-1-anthracenyl)4-ethyl ester [Analog 1]
inhibition of human NAT2 [2]: No inhibition
fold less potent than compound 10 towards recombinant human NAT1 [3]: over 100 fold
IC50 NAT2/IC50 NAT1 [3]: >11.7
IC50 [3, 15]: 171 ± 4.7 µM

Second part, led by results:

inhibition of human NAT2 [2]: No inhibition
fold less potent than compound 10 towards recombinant human NAT1 [3]: over 100 fold
IC50 NAT2/IC50 NAT1 [3]: >21.3
IC50 [3, 15]: 94 ± 6.8 µM
Compound: 9,10-dihydro-9,10-dioxo-1,8-anthracenediyl diethyl ester [Analog 2]

IC50 ([7]; read-out: in situ IC50, ABP N-acetylation in CHO cells, ABP as substrate): 81.6 ± 4.4 µM
IC50 ([7]; read-out: in situ IC50, PABA N-acetylation in CHO cells, PABA as substrate): 118 ± 5 µM
inhibition of SMZ N-acetylation in cryopreserved human hepatocytes [9]: no inhibition
fold lower IC50 for NAT1 versus NAT2, ABP N-acetylation [10]: over 50 fold
IC50 ([4]; read-out: IC50, PABA N-acetylation in cryopreserved human hepatocytes, 50 μM PABA, 24 hr, 5 hepatocyte samples of intermediate NAT2 acetylator genotype): 158 ± 22 µM
fold lower IC50 for NAT1 versus NAT2 ([3]; in vitro): over 100 fold
IC50 NAT2/IC50 NAT1 [3]: 110
IC50 [3, 15]: 0.75 ± 0.2 µM
IC50 ([14]; read-out: IC50 for cell proliferation, MDA-MB-231, 72 hr): 32 µM
Compound: 9,10-dihydro-9,10-dioxo-1,2-anthracenediyl diethyl ester [Compound 10]
N-acetylation of PABA and ABP in MDA-MB-231 [5]: inhibited
cell invasion/migration, MDA-MB-231 [6]: dose-dependent inhibition
cell invasion/migration, MCF-7 [8]: dose-dependent inhibition
N-acetylation of PABA and ABP in MCF-7 [11]: inhibited
cell proliferation, MCF-10A ([12]; non-tumorigenic cell line, later time points): a decrease in cell proliferation was observed
IC50 ([12]; read-out: IC50 for cell proliferation, MCF-10A, 72 hr): 113 µM
reversibility of inhibition of PABA N-acetylation [13]: reversible
cell viability, MDA-MB-231 ([14]; 4-48 hr, 0-250 μM): did not decrease cell viability
cell proliferation, MDA-MB-231 ([14]; 72 and 144 hr): dose-dependent decrease
